{
  "source": "ChEMBL document CHEMBL1121685",
  "about": "“Development of new mitomycin C and porfiromycin analogues” (J Med Chem, 1981)",
  "key": {"[1]": {"tested_on": "Mus musculus", "assay": "Effect of compound on total white blood cell count in BDG1 male mice, after intraperitoneal administration at a dose of 6.7 mg/kg on day 5", "assay_type": "functional", "method_in_brief": "(§1)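 Single ip dose given on day 0 to BDG₁ male mice. Total white blood cell count measured on days 3, 5 and 7, expressed as % change from control. Highest dose was at the LD₅₀, or at twice the optimal dose where so footnoted. Significance reported at p ≤ 0.05 and p ≤ 0.01. D marks death of one or more mice.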"}, "[2]": {"tested_on": "Mus musculus", "assay": "Effect of compound on total white blood cell count in BDG1 male mice, after intraperitoneal administration at a dose of 5.03 mg/kg on day 5", "assay_type": "functional", "method_in_brief": "as §1"}, "[3]": {"assay": "Therapeutic ratio is expressed as ratio of optimal dose and minimum effective dose", "assay_type": "ADME", "conditions": "mouse; read-out: TR", "method_in_brief": "(§2)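 10⁶ P-388 ascites cells implanted ip in CDF₁ female mice. Six mice per dose, 10 saline-injected controls, and a concurrent mitomycin C reference group. %T/C = median survival time of treated/control × 100. MED is the lowest dose giving %T/C > 125. Therapeutic ratio = optimal dose/MED.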"}, "[4]": {"tested_on": "Mus musculus", "assay": "Effect of compound on total white blood cell count in BDG1 male mice, after intraperitoneal administration at a dose of 6.7 mg/kg on day 7", "assay_type": "functional", "method_in_brief": "as §1"}, "[5]": {"tested_on": "Mus musculus", "assay": "Effect of compound on total white blood cell count in BDG1 male mice, after intraperitoneal administration at a dose of 5.03 mg/kg on day 7", "assay_type": "functional", "method_in_brief": "as §1"}, "[6]": {"tested_on": "Mus musculus", "assay": "Effect of compound on total white blood cell count in BDG1 male mice, after intraperitoneal administration at a dose of 5.03 mg/kg on day 3", "assay_type": "functional", "method_in_brief": "as §1"}, "[7]": {"tested_on": "Mus musculus", "assay": "Effect of compound on total white blood cell count in BDG1 male mice, after intraperitoneal administration at a dose of 3.77 mg/kg on day 3", "assay_type": "functional", "method_in_brief": "(§3)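 Single ip dose given on day 0 to BDG1 male mice over a descending dose series. Total white blood cell count is expressed as % change from untreated control on days 3, 5 and 7. Significance is flagged at p ≤ 0.05 and p ≤ 0.01.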"}, "[8]": {"tested_on": "Mus musculus", "assay": "Effect of compound on total white blood cell count in BDG1 male mice, after intraperitoneal administration at a dose of 6.7 mg/kg on day 3", "assay_type": "functional", "method_in_brief": "as §1"}, "[9]": {"tested_on": "Mus musculus", "assay": "Effect of compound on total white blood cell count in BDG1 male mice, after intraperitoneal administration of a compound of 2.83 mg/kg on day 3", "assay_type": "functional"}, "[10]": {"tested_on": "Mus musculus", "assay": "Effect of compound on total white blood cell count in BDG1 male mice, after intraperitoneal administration at a dose of 3.77 mg/kg on day 7", "assay_type": "functional", "method_in_brief": "as §3"}, "[11]": {"tested_on": "Mus musculus", "assay": "Effect of compound on total white blood cell count in BDG1 male mice, after intraperitoneal administration at a dose of 3.77 mg/kg on day 5", "assay_type": "functional", "method_in_brief": "as §3"}, "[12]": {"tested_on": "Mus musculus", "assay": "Antitumor activity against P-388 murine leukemia cells in CDF1 female mice after intraperitoneal administration at the specified optimal dose of 3.2 mg/kg", "assay_type": "functional"}, "[13]": {"tested_on": "Mus musculus", "assay": "Effect of compound on total white blood cell count in BDG1 male mice, after intraperitoneal administration at a dose of 2.83 mg/kg on day 5", "assay_type": "functional", "method_in_brief": "as §3"}, "[14]": {"tested_on": "Mus musculus", "assay": "Effect of compound on total white blood cell count in BDG1 male mice, after intraperitoneal administration at a dose of 2.83 mg/kg on day 7", "assay_type": "functional", "method_in_brief": "as §3"}, "[15]": {"tested_on": "Mus musculus", "assay": "Minimum effective dose that show activity against P-388 murine leukemia cells in CDF1 female mice, after intraperitoneal administration (optimal dose is 3.2 mg/kg)", "assay_type": "functional", "conditions": "P388, ip, read-out: MED", "method_in_brief": "as §2"}, "[16]": {"tested_on": "Mus musculus", "assay": "Effect of compound on total white blood cell count in BDG1 male mice, after intraperitoneal administration at a dose of 7.4 mg/kg on day 7", "assay_type": "functional", "method_in_brief": "as §1"}, "[17]": {"tested_on": "Mus musculus", "assay": "Effect of compound on total white blood cell count in BDG1 male mice, after intraperitoneal administration at a dose of 7.4 mg/kg on day 3", "assay_type": "functional", "method_in_brief": "as §1"}, "[18]": {"tested_on": "Mus musculus", "assay": "Effect of compound on total white blood cell count in BDG1 male mice, after intraperitoneal administration at a dose of 5.5 mg/kg on day 7", "assay_type": "functional", "method_in_brief": "as §1"}, "[19]": {"species_on_record": "Mus musculus", "assay": "Degree of leukopenia produced by compound is assessed form Percent change in white cells on days 5", "assay_type": "functional", "method_in_brief": "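BDG₁ male mice received a single ip dose on day 0. The dose series topped out at the LD₅₀ level, or at twice the optimal dose for some agents. Total white blood cell count was taken on days 3, 5 and 7 and expressed as % change from untreated controls. Significance was set at p ≤ 0.05 or p ≤ 0.01.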"}, "[20]": {"tested_on": "Mus musculus", "assay": "Effect of compound on total white blood cell count in BDG1 male mice, after intraperitoneal administration at a dose of 9.8 mg/kg on day 5", "assay_type": "functional", "method_in_brief": "as §1"}, "[21]": {"tested_on": "Mus musculus", "assay": "Effect of compound on total white blood cell count in BDG1 male mice, after intraperitoneal administration at a dose of 9.8 mg/kg on day 3", "assay_type": "functional", "method_in_brief": "as §1"}, "[22]": {"tested_on": "Mus musculus", "assay": "Effect of compound on total white blood cell count in BDG1 male mice, after intraperitoneal administration at a dose of 9.8 mg/kg on day 7", "assay_type": "functional", "method_in_brief": "as §1"}, "[23]": {"tested_on": "Mus musculus", "assay": "Effect of compound on total white blood cell count in BDG1 male mice, after intraperitoneal administration at a dose of 5.5 mg/kg on day 5", "assay_type": "functional", "method_in_brief": "as §1"}, "[24]": {"species_on_record": "Mus musculus", "assay": "Half-wave potential produced by the compound at their optimal dose", "assay_type": "functional", "set-up": "unit not given here"}, "[25]": {"tested_on": "Mus musculus", "assay": "Effect of compound on total white blood cell count in BDG1 male mice, after intraperitoneal administration at a dose of 7.4 mg/kg on day 5", "assay_type": "functional", "method_in_brief": "as §1"}, "[26]": {"tested_on": "Mus musculus", "assay": "Effect of compound on total white blood cell count in BDG1 male mice, after intraperitoneal administration at a dose of 5.5 mg/kg on day 3", "assay_type": "functional", "method_in_brief": "as §1"}},
  "data": [
    {"smiles": "COC12[C@@H](COC(N)=O)C3=C(C(=O)C(C)=C(N4CC4C)C3=O)N1C[C@@H]1[C@H]2N1C", "note": "(some centres undefined)", "values": [
      {"measurement": "Change", "setting": "[1]", "value": -49, "unit": "%"},
      {"measurement": "Change", "setting": "[2]", "value": -44, "unit": "%"},
      {"measurement": "selectivity ratio", "setting": "[3]", "value": 8},
      {"measurement": "Change", "setting": "[4]", "value": -37, "unit": "%"},
      {"measurement": "Change", "setting": "[5]", "value": -4, "unit": "%"},
      {"measurement": "Change", "setting": "[6]", "value": -31, "unit": "%"},
      {"measurement": "Change", "setting": "[7]", "value": -30, "unit": "%"},
      {"measurement": "Change", "setting": "[8]", "value": -28, "unit": "%"},
      {"measurement": "Change", "setting": "[9]", "value": -31, "unit": "%"},
      {"measurement": "Change", "setting": "[10]", "value": -11, "unit": "%"},
      {"measurement": "Change", "setting": "[11]", "value": -25, "unit": "%"},
      {"measurement": "T/C", "setting": "[12]", "value": 163, "unit": "%"},
      {"measurement": "Change", "setting": "[13]", "value": -21, "unit": "%"},
      {"measurement": "Change", "setting": "[14]", "value": 2, "unit": "%"},
      {"measurement": "minimal effective dose", "setting": "[15]", "value": 0.4, "unit": "mg/kg"}
    ]},
    {"smiles": "COC12[C@@H]3N[C@@H]3CN1C1=C(C(=O)C(Nc3cccnc3)=C(C)C1=O)[C@@H]2COC(N)=O", "note": "(some centres undefined)", "values": [
      {"measurement": "Change", "setting": "[16]", "value": -0.2, "unit": "%"},
      {"measurement": "Change", "setting": "[17]", "value": -43, "unit": "%"},
      {"measurement": "Change", "setting": "[18]", "value": -14, "unit": "%"},
      {"measurement": "Change", "setting": "[19]", "value": -33, "unit": "%"},
      {"measurement": "selectivity ratio", "setting": "[3]", "value": "> 16"},
      {"measurement": "Change", "setting": "[20]", "value": -42, "unit": "%"},
      {"measurement": "Change", "setting": "[21]", "value": -36, "unit": "%"},
      {"measurement": "Change", "setting": "[22]", "value": 24, "unit": "%"},
      {"measurement": "Change", "setting": "[23]", "value": -24, "unit": "%"},
      {"measurement": "T/C", "setting": "[12]", "value": 211, "unit": "%"},
      {"measurement": "E1/2", "setting": "[24]", "value": -0.31},
      {"measurement": "minimal effective dose", "setting": "[15]", "value": "< 0.2", "unit": "mg/kg"},
      {"measurement": "Change", "setting": "[25]", "value": -46, "unit": "%"},
      {"measurement": "Change", "setting": "[26]", "value": -41, "unit": "%"}
    ]}
  ]
}
